Assay outcomes: PubChem BioAssay, several laboratories
STAT3 activator = IL-6 driven STAT3 reporter potentiators, primary screen, U3A cells, luciferase, luminescence, MLSCN library; activation (% of control), % at 5.6 µM; IL-6 STAT3-luciferase reporter; 100% = signal with IL-6 EC80 alone; 190,000 compounds, 0.91% hits;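 active = activation above the screen-wide mean of compound activation plus 3 SD, cut at about 130% in these data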
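Material: human U3A cells carrying STAT3-luciferase construct. Measured by: reporter luminescence signal. Timing: compound 1 h, then IL-6 6 h at 37 °C.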
C8 TRAIL sens = viability loss with TRAIL in NB7+C8 cells, primary screen, TRAIL sensitizer project, cell-based, ATPlite luminescence | inhibition (viability loss, TRAIL sensitization), % at 10 µM | 360,000 compounds, 1% hits | AID 624354, 2012;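 active = compounds causing at least 50% loss of cell viability in the single-dose screen, relative to plate controls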
STAT1 inh = STAT1 signaling inhibitors, primary screen, cell-based, HTS, luciferase reporter. inhibition, % at 5.5 µM. 200,000 compounds, 0.35% hits. NIH 3T3 STAT1-luciferase reporter, IFN-gamma, luminescence;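 active = inhibition above a set limit, the mean inhibition across all tested compounds plus 3 SD, cut at about 34% in these data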
PPC-1+TRAIL kill = compounds killing PPC-1 cancer cells with TRAIL present, primary screen, TRAIL potentiator project, ATPLite luminescence, uHTS; PPC-1 cells + TRAIL, ATPLite viability luminescence; cell killing (% activity), % at 4 µM or 5 µM; 220,000 compounds, 0.41% hits;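 active = cell killing above 50% in the first pass at 4 µM, then a duplicate retest at 5 µM averaging 50% or more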
STAT3 blocker = IL-6 driven STAT3 reporter inhibitors, primary screen, U3A cells, luciferase, luminescence, MLSCN library; IL-6 STAT3-luciferase reporter; host cell line lacks STAT1; inhibition, % at 5.5 µM; 190,000 compounds, 0.89% hits; AID 862, 2007;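 active = inhibition above the mean inhibition across all screened compounds plus 3 SD, cut at about 44% in these data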
PPC1 cytotox = cytotoxicity in PPC-1 cells, confirmation, cytotoxicity control for TRAIL apoptosis potentiator project, cell-based, ATP content luminescence. shares compounds with PPC-1+TRAIL kill. PPC-1 viability, ATPlite luminescence, overnight. cytotoxicity, % at 5 µM. 1,200 compounds, 50% hits. AID 1447, 2008;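 active = reconfirmed compounds whose average cytotoxicity reaches 50% or more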
Numbers stand for hits; 0 = inactive; - = no result given. Sampled rows, rich in hits. Any-hit rate of the full collection: about 1.8%.

SMILES	STAT3 activator	C8 TRAIL sens	STAT1 inh	PPC-1+TRAIL kill	STAT3 blocker	PPC1 cytotox
CCCn1c(SCC(=O)Nc2ccccc2OC)nnc1-c1ccco1	-	0	-	-	-	-
NC(=O)c1ccccc1NC(=O)/C=C/c1ccc(Cl)cc1	0	68.0	0	56.5	0	57.0
CCOc1ccc(NC(=O)c2ccccc2O)cc1	0	58.5	0	68.2	0	64.1
COC(=O)c1nc2n(n1)C(c1ccc(OC)c(OC)c1OC)C1=C(CCCC1=O)N2 (stereo not given)	0	0	0	0	0	0
CC(=O)c1ccc(N2CCN(C(=O)CNC(=O)c3ccc(Br)o3)CC2)cc1	-	0	-	-	-	-
CCOc1ccc(NC(=O)Nc2cccc(C(=O)O)c2)cc1	0	82.5	96.2	73.2	110.0	64.6
COc1ccc(N/C=C\C(=O)c2ccc3c(c2)OCO3)cc1	0	69	0	68	0	59
COC(=O)CCC(=O)Nc1sc(C)c(C)c1C(N)=O	0	0	0	0	0	-
O=[N+]([O-])c1ccc(/C=C/c2ccc3ccccc3n2)cc1	0	74.2	52.2	63.7	78.5	61.1
COc1cc(OC)cc(C2=Cc3ccc(OC)cc3C(CC(C)=O)N2c2ccc(-c3cccs3)cc2)c1 (stereo not given)	-	0	-	-	-	-
CCOC(=O)N1CCN(C(=O)C2CCN(C(=O)c3ccccc3C)CC2)CC1	-	0	-	-	-	-
O=[N+]([O-])c1ccc(Nc2ccccc2)c2nonc12	-	0	-	-	-	-
CCOc1ccc(C(=O)Nc2cc(C)ccn2)cc1	0	90	75	91	93	90
C=CCn1c(SCC(=O)NC(=O)NCCC)nnc1C1CCCCC1	0	0	0	0	0	0
Cc1ccc(/C=C/C(=O)c2ccc(N3CCOCC3)cc2)s1	0	73.0	0	79.8	0	77.7
O=C(O)c1cc(OCc2ccccc2)cc(OCc2ccccc2)c1	-	0	-	-	-	-
Cc1ccc(S(=O)(=O)NCC(=O)NC2CCCCCC2)cc1	0	0	0	0	0	0
Cc1cc(NC(=O)c2sc3ccccc3c2O)no1	-	0	-	-	-	-
COc1cccc(NC(=O)CN(C)C(C)C(=O)NC(C)c2ccc(Cl)cc2Cl)c1 (stereo not given)	-	0	-	-	-	-
O=C(Nc1nc2ccccc2[nH]1)c1cccc(F)c1	-	0	-	-	-	-
Cn1nnc(NC(=S)NC(=O)c2cccc3ccccc23)n1	-	0	-	-	-	-
C/C=C/c1cccc(-c2nc(C(=O)NC3Cc4ccccc4C3)cc3c2[C@@H](CCO)N(C(C)=O)C3)c1	-	0	-	-	-	-
CCN(CC(=O)Nc1c(F)cccc1F)C(=O)c1n[nH]c2ccccc12	-	0	-	-	-	-
CS(=O)(=O)c1ccc(-c2sc3cc4c(cc3c2C(=O)NN2CCOCC2)OCO4)cc1	-	0	-	-	-	-
O=C1c2ccccc2-c2nnc(-c3ccc(O)cc3)cc21	0	0	48.1	68.7	71.9	64.2
SMILES	STAT3 activator	C8 TRAIL sens	STAT1 inh	PPC-1+TRAIL kill	STAT3 blocker	PPC1 cytotox
COc1cc(OC)c(C(=O)O/N=C(\N)c2ccccc2)cc1OC	-	0	-	-	-	-
CC(=O)C1=C(C)NC(SCC(N)=O)=C(C#N)C1c1cccs1 (stereo not given)	0	0	0	0	0	0
CN(C)c1ccc(-c2nc3ccccc3c(=O)[nH]2)cc1	-	93	-	88	-	88
Cc1cccc(/C=N/Nc2ccc3ccccc3n2)c1	0	84.8	90.3	71.3	101.6	72.1
Cc1c(C(=O)N2CCCCC2)c(S(=O)(=O)N2CCC(C)CC2)c(C)n1C	-	0	-	-	-	-
CN(C)c1ccc(/C=C/c2nc3ccccc3s2)cc1	0	91.6	91.0	80.7	107.8	81.0
O=[N+]([O-])c1ccc(NS(=O)(=O)N2CCOCC2)cc1	-	0	-	-	-	-
Clc1ccc(-c2csc(=Nc3cccnc3)n2CCCn2ccnc2)cc1Cl	0	0	0	0	0	-
Nc1c(N(Cc2ccccc2)C(=O)COc2ccc([N+](=O)[O-])cc2)c(=O)[nH]c(=O)n1Cc1ccccc1	-	0	-	-	-	-
COCCNc1oc(-c2ccccc2Cl)nc1S(=O)(=O)c1ccc(C)cc1	-	0	-	-	-	-
Nc1cccc(-c2cc3ccccc3oc2=O)c1	0	0	0	0	0	-
Cc1nc2cc(NCc3nc4ccccc4n3Cc3ccccc3)ccc2n1C	0	0	0	60.9	0	63.3
O=C(NCc1ccc(Cl)c(Cl)c1)c1cc(C2CCCCN2C(=O)c2ccccn2)on1 (stereo not given)	-	0	-	-	-	-
CCOC(=O)c1nn(-c2ccc3c(c2)OCCO3)cc1O	0	54	0	0	0	0
Brc1ccc(-c2nc(N/N=C/c3cccnc3)c3ccccc3n2)cc1	0	91	0	88	0	87
Cc1cnc(NC(=O)c2ccc(OCC3CCCO3)cc2)s1 (stereo not given)	0	87	51	83	78	86
COc1ccc2nc(-c3cccc(N)c3)[nH]c2c1	0	52	0	52	0	52
CC(C)NC(=O)CNc1ccc(C(F)(F)F)cc1[N+](=O)[O-]	0	0	0	0	0	-
CCCCc1cc(=O)oc2cc(C)cc(OCC(=O)NCc3ccccn3)c12	-	0	-	-	-	-
O=C(NCc1cccc(Cl)c1)C1Cc2c(-c3ccccc3Oc3ccccc3)ccnc2O1 (stereo not given)	-	0	-	-	-	-
O=C(/C=C\Nc1ccc2c(c1)OCO2)c1ccccn1	0	87	87	92	103	92
COc1ccc(N2CCN(Cc3oc(CO)cc(=O)c3O)CC2)cc1	0	0	0	0	0	0
COc1ccc(C(=O)NNC(=O)c2ccccn2)cc1	0	89	92	86	99	81
COc1ccc(C(=O)Nc2ccc(C)cn2)c(OC)c1	0	90.6	82.0	88.2	105.2	88.2
C(=N\Nc1ccc2ccccc2n1)/c1ccc2c(c1)OCCO2	0	81.2	88.8	71.0	108.0	74.8
SMILES	STAT3 activator	C8 TRAIL sens	STAT1 inh	PPC-1+TRAIL kill	STAT3 blocker	PPC1 cytotox
O=C(/C=C\Nc1ccc2c(c1)OCO2)c1ccc2c(c1)OCO2	0	83	51	85	60	84
O=C(NCc1ccc(F)cc1)c1cc(C2CCCN(C(=O)CCCc3ccccc3)C2)on1 (stereo not given)	-	0	-	-	-	-
O=C(NNC(=O)c1cc2ccccc2o1)c1ccc(F)cc1	-	0	-	-	-	-
CCC1=NN(C(=O)Cc2ccc([N+](=O)[O-])cc2)C(O)(C(F)(F)F)C1 (stereo not given)	-	0	-	0	-	-
COC(=O)c1ccc(-n2c(C)cc(C(=O)CCl)c2C)cc1	0	0	0	0	0	-
CCCNC(=O)c1oc2ccc3c(c2c1C)C(=O)CC(C)(C)O3	0	52.0	0	51.6	0	0
O=C(Nc1ccc2c(c1)OCCO2)c1ccc(Br)o1	0	60.9	0	52.1	0	51.1
COc1ccc(-c2noc(-c3ccccc3-c3ccccc3)n2)cc1	0	0	0	0	0	-
CCN(CC)CCNC(=O)c1ccc2c(c1NCCO)C(=O)c1ccccc1C2=O	-	95.4	-	0	-	0
Cc1ccc(C2CC2c2n[nH]c(=S)n2-c2cccc(C)c2)cc1 (stereo not given)	0	0	0	0	0	-
